Experimental data published in paper PMC3048909 (Journal of medicinal chemistry, 2011).
Where two headings read alike, the source gives them in different places.

How the values were obtained:
[1] = test system: nicotine-induced antinociception (tail-flick); settings: mice, antagonism of acute nicotine; parentheses: confidence limits; cited from earlier work
[2] = test system: nicotine-induced hypothermia; settings: mice, antagonism of acute nicotine; parentheses: confidence limits; cited from earlier work
[3] = test system: nicotine-induced antinociception (hot-plate); settings: mice, antagonism of acute nicotine; parentheses: confidence limits; cited from earlier work
[4] = test system: nicotine-induced locomotor depression; settings: mice, antagonism of acute nicotine; parentheses: confidence limits; cited from earlier work
[5] = target: T1, human DAT (Homo sapiens, UniProt Q01959); settings: HEK-293 cells, mean ± standard error; cited from earlier work
[6] = target: α1*-nAChR (muscle-type α1β1γδ-nAChR) (Homo sapiens, UniProt P02708+P07510+P11230+Q07001); test: 86Rb+ efflux assay of nAChR function; format: cell-based
α1*-nAChR (muscle-type α1β1γδ-nAChR), sequence (P02708 21-457): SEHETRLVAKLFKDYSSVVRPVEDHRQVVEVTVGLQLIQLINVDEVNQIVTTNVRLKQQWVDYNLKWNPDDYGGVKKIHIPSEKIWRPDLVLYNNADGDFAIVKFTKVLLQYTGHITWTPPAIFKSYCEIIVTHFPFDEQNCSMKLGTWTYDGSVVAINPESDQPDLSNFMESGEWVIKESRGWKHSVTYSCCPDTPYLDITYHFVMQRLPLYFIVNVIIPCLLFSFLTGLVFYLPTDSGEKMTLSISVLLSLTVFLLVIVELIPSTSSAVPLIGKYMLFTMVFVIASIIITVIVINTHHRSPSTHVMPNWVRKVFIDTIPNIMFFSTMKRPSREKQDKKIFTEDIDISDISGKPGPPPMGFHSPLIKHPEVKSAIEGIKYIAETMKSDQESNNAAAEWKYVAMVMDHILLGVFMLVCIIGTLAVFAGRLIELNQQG
α1*-nAChR (muscle-type α1β1γδ-nAChR), sequence (P11230 24-501): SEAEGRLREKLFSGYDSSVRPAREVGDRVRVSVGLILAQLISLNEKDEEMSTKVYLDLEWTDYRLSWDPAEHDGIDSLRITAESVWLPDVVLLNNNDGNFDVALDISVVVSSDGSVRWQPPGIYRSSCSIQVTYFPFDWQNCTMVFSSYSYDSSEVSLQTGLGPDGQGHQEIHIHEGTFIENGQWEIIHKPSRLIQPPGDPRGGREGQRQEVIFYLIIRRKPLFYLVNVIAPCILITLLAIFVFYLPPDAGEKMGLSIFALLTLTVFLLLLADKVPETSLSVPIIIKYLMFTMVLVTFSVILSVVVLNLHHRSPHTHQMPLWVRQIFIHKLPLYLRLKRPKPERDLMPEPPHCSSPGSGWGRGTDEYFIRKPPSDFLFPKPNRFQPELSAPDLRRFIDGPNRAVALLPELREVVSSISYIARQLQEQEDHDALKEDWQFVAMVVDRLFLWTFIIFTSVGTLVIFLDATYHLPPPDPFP
α1*-nAChR (muscle-type α1β1γδ-nAChR), sequence (P07510 23-517): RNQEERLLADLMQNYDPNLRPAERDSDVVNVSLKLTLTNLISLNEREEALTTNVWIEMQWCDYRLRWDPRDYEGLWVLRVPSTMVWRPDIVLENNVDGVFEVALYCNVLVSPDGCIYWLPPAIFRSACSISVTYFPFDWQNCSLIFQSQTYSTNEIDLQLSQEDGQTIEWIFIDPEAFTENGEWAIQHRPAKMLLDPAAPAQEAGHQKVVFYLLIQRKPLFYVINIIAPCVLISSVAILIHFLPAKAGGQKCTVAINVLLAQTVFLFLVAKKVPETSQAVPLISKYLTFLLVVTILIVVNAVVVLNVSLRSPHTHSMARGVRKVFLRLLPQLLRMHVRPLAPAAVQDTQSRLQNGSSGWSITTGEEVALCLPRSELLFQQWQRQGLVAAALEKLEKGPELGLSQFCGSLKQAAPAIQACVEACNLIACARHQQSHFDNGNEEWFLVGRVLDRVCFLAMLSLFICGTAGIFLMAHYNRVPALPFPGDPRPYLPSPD
α1*-nAChR (muscle-type α1β1γδ-nAChR), sequence (Q07001 22-517): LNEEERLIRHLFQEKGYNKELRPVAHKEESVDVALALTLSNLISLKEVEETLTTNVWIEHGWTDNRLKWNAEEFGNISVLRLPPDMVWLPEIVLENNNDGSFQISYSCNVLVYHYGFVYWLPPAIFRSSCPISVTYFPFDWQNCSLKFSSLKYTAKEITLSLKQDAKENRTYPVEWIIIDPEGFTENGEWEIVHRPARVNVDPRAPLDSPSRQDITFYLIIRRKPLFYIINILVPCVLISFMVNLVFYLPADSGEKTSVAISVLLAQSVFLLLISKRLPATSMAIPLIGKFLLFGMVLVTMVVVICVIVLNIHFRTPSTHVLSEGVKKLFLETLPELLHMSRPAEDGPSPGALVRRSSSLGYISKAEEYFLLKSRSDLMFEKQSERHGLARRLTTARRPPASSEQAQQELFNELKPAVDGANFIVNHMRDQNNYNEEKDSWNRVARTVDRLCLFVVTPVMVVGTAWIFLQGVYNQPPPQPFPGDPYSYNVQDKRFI

[7] = test system: nicotine-induced antinociception (tail-flick); test: Blockade of nicotine-induced antinociception, tail-flick test; format: in vivo, mice; settings: for ED50: Mus musculus, read-out: AD50 Tail-flick; for AD50 Tail-flick: mice, antagonism of acute nicotine, parentheses: confidence limits; for More potent in the tail-flick test: relative to (S,S)-4a
Procedure, shortened: (§1)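 Male ICR mice (20–25 g) were given the test compound to block the acute effects of nicotine. Dose-response curves used at least four doses of test compound, with at least eight mice per dose group. Results are AD50 (mg/kg) with confidence limits, or % effect at the highest dose tested.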

[8] = test system: nicotine-induced locomotor depression; test: Blockade of nicotine-induced locomotor depression; format: in vivo, mice; settings: for ED50: Mus musculus, read-out: AD50 Locomotion; for AD50 Locomotion: mice, antagonism of acute nicotine, parentheses: confidence limits
Procedure, shortened: as §1

[9] = test system: nicotine-induced hypothermia; test: Blockade of nicotine-induced hypothermia; format: in vivo, mice; settings: for ED50: Mus musculus, read-out: AD50 Hypothermia
Procedure, shortened: as §1

[10] = test system: nicotine-induced antinociception (hot-plate); test: Blockade of nicotine-induced antinociception, hot-plate test; format: in vivo, mice; settings: for ED50: Mus musculus, read-out: AD50 Hot-plate
Procedure, shortened: as §1

[11] = target: α4β2-nAChR (Homo sapiens, UniProt P17787+P43681); test: 86Rb+ efflux assay of nAChR function; format: cell-based
α4β2-nAChR, sequence (P43681 29-627 limits assumed): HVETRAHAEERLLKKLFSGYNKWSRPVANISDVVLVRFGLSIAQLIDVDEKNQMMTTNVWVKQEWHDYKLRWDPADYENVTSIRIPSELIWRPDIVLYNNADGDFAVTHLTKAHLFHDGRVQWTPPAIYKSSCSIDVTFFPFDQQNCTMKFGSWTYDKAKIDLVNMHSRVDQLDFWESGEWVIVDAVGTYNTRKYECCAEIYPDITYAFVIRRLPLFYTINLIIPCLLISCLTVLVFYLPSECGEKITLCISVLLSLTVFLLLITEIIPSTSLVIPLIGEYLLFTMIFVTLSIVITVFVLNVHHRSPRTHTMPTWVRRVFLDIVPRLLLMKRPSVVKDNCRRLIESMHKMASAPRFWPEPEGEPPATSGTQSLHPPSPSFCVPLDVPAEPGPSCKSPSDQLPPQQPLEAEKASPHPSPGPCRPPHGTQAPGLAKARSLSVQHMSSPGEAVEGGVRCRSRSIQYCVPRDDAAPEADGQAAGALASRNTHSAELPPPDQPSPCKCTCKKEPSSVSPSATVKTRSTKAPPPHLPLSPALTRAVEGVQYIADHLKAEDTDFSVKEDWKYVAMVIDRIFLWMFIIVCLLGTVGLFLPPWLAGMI
α4β2-nAChR, sequence (P17787 26-502): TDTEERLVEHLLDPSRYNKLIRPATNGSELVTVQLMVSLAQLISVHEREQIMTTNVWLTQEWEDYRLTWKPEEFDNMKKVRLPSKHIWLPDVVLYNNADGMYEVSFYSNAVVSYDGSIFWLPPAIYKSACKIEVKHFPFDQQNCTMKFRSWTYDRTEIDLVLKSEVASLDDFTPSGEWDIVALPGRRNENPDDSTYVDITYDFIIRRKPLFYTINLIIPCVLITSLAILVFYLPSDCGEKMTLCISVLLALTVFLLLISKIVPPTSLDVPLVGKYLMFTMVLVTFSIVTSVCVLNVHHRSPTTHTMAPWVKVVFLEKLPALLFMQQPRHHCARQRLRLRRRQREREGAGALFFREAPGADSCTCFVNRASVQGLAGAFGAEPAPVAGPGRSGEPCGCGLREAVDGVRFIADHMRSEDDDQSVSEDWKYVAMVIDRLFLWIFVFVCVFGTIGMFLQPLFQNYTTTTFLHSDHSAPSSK

[12] = test system: nicotine-induced CPP; settings: mice, blockade of nicotine-induced CPP; cited from earlier work
[13] = target: α3β4*-nAChR (Homo sapiens, UniProt P30926+P32297); test: 86Rb+ efflux assay of nAChR function; format: cell-based
α3β4*-nAChR, sequence (P32297 32-505): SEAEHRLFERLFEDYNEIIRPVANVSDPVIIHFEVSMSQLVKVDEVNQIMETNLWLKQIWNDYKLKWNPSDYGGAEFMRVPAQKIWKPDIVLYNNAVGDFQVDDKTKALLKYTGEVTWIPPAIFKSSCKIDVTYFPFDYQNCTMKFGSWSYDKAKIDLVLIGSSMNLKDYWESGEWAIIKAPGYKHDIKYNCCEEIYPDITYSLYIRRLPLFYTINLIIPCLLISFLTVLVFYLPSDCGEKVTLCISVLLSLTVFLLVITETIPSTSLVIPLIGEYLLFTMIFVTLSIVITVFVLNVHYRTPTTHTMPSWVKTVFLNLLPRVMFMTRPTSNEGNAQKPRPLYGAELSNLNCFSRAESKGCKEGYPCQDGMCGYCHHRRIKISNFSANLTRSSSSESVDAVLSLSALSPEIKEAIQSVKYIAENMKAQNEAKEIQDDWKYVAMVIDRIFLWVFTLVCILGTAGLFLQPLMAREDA
α3β4*-nAChR, sequence (P30926 22-498): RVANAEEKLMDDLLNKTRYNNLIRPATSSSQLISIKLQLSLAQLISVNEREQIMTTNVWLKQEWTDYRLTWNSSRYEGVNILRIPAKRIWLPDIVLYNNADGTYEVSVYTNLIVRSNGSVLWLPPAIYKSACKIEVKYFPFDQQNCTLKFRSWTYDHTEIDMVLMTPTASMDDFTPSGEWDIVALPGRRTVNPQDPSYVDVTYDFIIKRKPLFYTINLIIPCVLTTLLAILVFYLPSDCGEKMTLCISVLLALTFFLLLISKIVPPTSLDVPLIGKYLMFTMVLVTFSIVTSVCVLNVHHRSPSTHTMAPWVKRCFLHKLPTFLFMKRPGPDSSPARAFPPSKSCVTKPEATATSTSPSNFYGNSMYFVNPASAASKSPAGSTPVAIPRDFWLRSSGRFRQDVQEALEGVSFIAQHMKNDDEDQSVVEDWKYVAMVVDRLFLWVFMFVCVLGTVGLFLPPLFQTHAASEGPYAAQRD

[14] = target: human NET (Homo sapiens, UniProt P23975); test: [3H]NE uptake inhibition, HEK-293 cells expressing human NET; format: cell-based
human NET, sequence (P23975 whole entry): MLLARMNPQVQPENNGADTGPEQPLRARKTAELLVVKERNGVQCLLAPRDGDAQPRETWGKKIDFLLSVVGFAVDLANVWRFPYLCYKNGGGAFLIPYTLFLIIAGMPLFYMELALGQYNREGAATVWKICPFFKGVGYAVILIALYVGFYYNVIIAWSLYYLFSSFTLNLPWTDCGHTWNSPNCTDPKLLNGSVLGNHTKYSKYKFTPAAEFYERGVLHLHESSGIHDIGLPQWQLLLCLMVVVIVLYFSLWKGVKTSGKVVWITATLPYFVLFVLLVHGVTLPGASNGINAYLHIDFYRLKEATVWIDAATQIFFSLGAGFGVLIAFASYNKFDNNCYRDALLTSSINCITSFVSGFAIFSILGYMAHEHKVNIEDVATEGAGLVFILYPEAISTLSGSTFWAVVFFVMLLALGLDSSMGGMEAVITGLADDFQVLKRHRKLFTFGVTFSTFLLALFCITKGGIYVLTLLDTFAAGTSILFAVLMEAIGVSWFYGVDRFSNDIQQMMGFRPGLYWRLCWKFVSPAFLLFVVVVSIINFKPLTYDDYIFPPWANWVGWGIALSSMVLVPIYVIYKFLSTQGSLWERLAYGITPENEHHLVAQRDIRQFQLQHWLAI

[15] = target: α4β4-nAChR (Homo sapiens, UniProt P30926+P43681); test: 86Rb+ efflux assay of nAChR function; format: cell-based
α4β4-nAChR, sequence (P43681 29-627 limits assumed): as the sequence (P43681 29-627 limits assumed) above
α4β4-nAChR, sequence (P30926 22-498): as the sequence (P30926 22-498) above

[16] = target: T1, human DAT; test: [3H]DA uptake inhibition, HEK-293 cells expressing human DAT; format: cell-based; settings: for Increase in potency for inhibition of DA uptake: relative to (S,S)-5a
[17] = target: human SERT (Homo sapiens, UniProt P31645); test: [3H]5HT uptake inhibition, HEK-293 cells expressing human SERT; format: cell-based; settings: relative to (S,S)-5a
[18] = test system: nicotine-induced CPP; test: Blockade of nicotine-induced conditioned place preference; format: in vivo, mice; settings: for AD50 CPP: mice, blockade of nicotine-induced CPP
[19] = mice, antagonism of acute nicotine, parentheses: confidence limits

Compound | IC50 [6] [µM] | ED50 [7] [mg/kg] | ED50 [8] [mg/kg] | ED50 [9] [mg/kg] | ED50 [10] [mg/kg] | IC50 [13] [µM] | IC50 [11] [µM] | IC50 [14] [µM] | IC50 [15] [µM] | IC50 [16] [µM] | other results
C[C@H]1NC(C)(C)CO[C@]1(O)c1cccc(Cl)c1 [(R,R)-4a, (R,R)-2-(3'-chlorophenyl)-3,5,5-trimethylmorpholine-2-ol] | – | – | – | – | – | – | – | – | – | – | AD50 Tail-flick [1]: 2.5 (1.2–3.6) mg/kg; AD50 Hypothermia [2]: IA (IA = AD50 > 20 mg/kg); AD50 Hot-plate [3]: 10.3 (5.7–17.1) mg/kg; AD50 Locomotion [4]: IA (IA = AD50 > 20 mg/kg); Monoamine Uptake Inhibition IC50 [3H]DA [5]: inactive
C[C@H]1NC(C)(C)CO[C@@H]1c1cccc(Cl)c1 [(R,R)-5a, (R,R)-2-(3'-Chlorophenyl)-3,5,5-trimethylmorpholine] | 9.4 | 1.26 | > 20 | > 20 | 3.9 | – | – | – | – | – | –
C[C@@H]1NC(C)(C)CO[C@@]1(O)c1cccc(Cl)c1 [(S,S)-4a, (S,S)-2-(3'-chlorophenyl)-3,5,5-trimethylmorpholine-2-ol] | – | – | – | – | – | – | – | – | – | – | AD50 Tail-flick [1]: 0.2 (0.06–0.7) mg/kg; Potency as functional antagonist of α4β2-nAChR, higher than ([11]; relative to (R,R)-4a): ~ 10 fold; AD50 Hot-plate [3]: 1.0 (0.2–2.2) mg/kg; AD50 Locomotion [4]: 0.9 (0.2–5.7) mg/kg; AD50 CPP [12]: 0.1 mg/kg
C[C@@H]1NC(C)(C)CO[C@H]1c1cccc(Cl)c1 [(S,S)-5a, (S,S)-2-(3'-Chlorophenyl)-3,5,5-trimethylmorpholine] | – | 0.036 | > 20 | > 20 | > 20 | – | – | – | – | – | AD50 Tail-flick [7]: 0.036 (0.012–0.1) mg/kg; More potent in the tail-flick test [7]: 5.5 times; AD50 Hypothermia [9, 19]: inactive; AD50 Hot-plate [10, 19]: inactive
C[C@@H]1NC(C)(C)CO[C@H]1c1cccc(F)c1 [(S,S)-5b, (S,S)-2-(3’-Fluorophenyl)-3,5,5-trimethylmorpholine] | 34 | 0.02 | 4.7 | > 20 | > 20 | 5.6 | 23 | 0.032 ± 0.003 | 55 | 0.061 ± 0.02 | More potent as NE uptake inhibitor ([14]; compared to (S,S)-4a): 5.6 fold; Increase in potency for inhibition of NE uptake ([14]; relative to (S,S)-5a): 3.2 fold; More potent as DA uptake inhibitor ([16]; compared to (S,S)-4a): 10 fold; Increase in potency for inhibition of DA uptake [16]: 3.7 fold; Decrease in potency for inhibition of 5HT uptake [17]: 12 fold
C[C@@H]1NC(C)(C)CO[C@H]1c1cccc(Br)c1 [(S,S)-5c, (S,S)-2-(3'-Bromophenyl)-3,5,5-trimethylmorpholine] | 7.3 | 0.006 | – | > 20 | > 20 | 1.4 | 12 | 0.15 ± 0.02 | 11 | 0.044 ± 0.003 | More potent at α3β4*-nAChR ([13]; relative to (S,S)-5a): ~ 2 fold; More potent in the tail-flick test [7]: ~ 33 times; AD50 Locomotion [8]: 2.1 (0.9–4.8) mg/kg; Increase in potency for inhibition of DA uptake [16]: 5 fold
C[C@H]1[C@H](c2cccc(Cl)c2)OCC(C)(C)N1C [(S,S)-5d, (S,S)-2-(3'-Chlorophenyl)-3,4,5,5-tetramethylmorpholine] | 21 | 0.13 | 3.8 | > 20 | > 20 | 2.8 | 16 | 0.17 ± 0.02 | 23 | 0.23 ± 0.06 | –
CCN1[C@@H](C)[C@H](c2cccc(Cl)c2)OCC1(C)C [(S,S)-5e, (S,S)-2-(3'-Chlorophenyl)-4-ethyl-3,5,5-trimethylmorpholine] | 14 | 0.029 | > 20 | > 20 | > 20 | 0.79 | 7.2 | 0.024 ± 0.008 | 6.4 | 0.044 ± 0.009 | AD50 CPP [18]: 0.025 mg/kg; More potent in blocking nicotine-induced CPP ([18]; relative to (S,S)-4a): 4 fold
CCCN1[C@@H](C)[C@H](c2cccc(Cl)c2)OCC1(C)C [(S,S)-5f, (S,S)-2-(3'-Chlorophenyl)-3,5,5-trimethyl-4-propylmorpholine] | 5.5 | 0.056 | > 20 | > 20 | > 20 | 0.98 | 12 | 0.013 ± 0.0036 | 5.8 | 0.061 ± 0.02 | AD50 CPP [18]: 0.03 mg/kg
CC[C@@H]1NC(C)(C)CO[C@H]1c1cccc(Cl)c1 [(S,S)-5g, (S,S)-2-(3'-Chlorophenyl)-3-ethyl-5,5-dimethylmorpholine] | 13 | 0.018 | 2.7 | 2.5 | 9.6 | 5.6 | 14 | 0.019 ± 0.003 | 15 | 0.023 ± 0.005 | AD50 Tail-flick [7]: 0.018 (0.009–0.03) mg/kg
CCC[C@@H]1NC(C)(C)CO[C@H]1c1cccc(Cl)c1 [(S,S)-5h, (S,S)-2-(3'-Chlorophenyl)-5,5-dimethyl-3-propylmorpholine] | 5 | 0.017 | 0.49 | > 20 | > 20 | 3.1 | 9.5 | 0.009 ± 0.002 | 8 | 0.006 ± 0.001 | AD50 Tail-flick [7]: 0.017 (0.002–0.15) mg/kg; AD50 Locomotion [8]: 0.49(0.3–6.6) mg/kg
CC(NC(C)(C)C)C(=O)c1cccc(Cl)c1 (stereo not drawn) [compound 2, bupropion] | – | – | – | – | – | – | – | – | – | – | AD50 Hypothermia [2]: 9.2 (4–23) mg/kg; AD50 Hot-plate [3]: 15 (6–19) mg/kg; AD50 Locomotion [4]: 4.9 (0.9–46) mg/kg; AD50 CPP [12]: 0.35 mg/kg
